Shown are actives, neighbours in structure and some others; about 2.3% of the full set was active somewhere.
Ins promoter up: MIN6 insulin promoter up-regulation | MIN6 insulin promoter-GFP reporter, high-content imaging; hits give high values | z-score at 5 µM | hit rate 0.3% among 190,000 | AID 1625;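 active means z-score above 3 at 5 µM with at least 500 cells counted in the well; inconclusive means wells under 500 cells, flagged as cytotoxic or low count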
sdo1 growth: compounds rescuing growth of sdo1-depleted yeast, bone marrow failure model. S. cerevisiae sdo1-depleted JHY4D growth rescue, OD600 30 h; hits give high values; pdr5 snq2 efflux-pump mutant strain. z-score at 10 µM. hit rate 0.21% among 140,000;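 active means z-score above 3 at both the 24 hr and the 30 hr optical density reads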;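 further: z-score against mean and SD of all compound wells on the same plate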
Autophagy mod: autophagy modulation, high-content screen | hit rate 0.98% among 190,000 | MEF GFP-LC3 puncta imaging; test concentration mostly 10 µM | AID 463193 | calls only at 10 µM (by protocol);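 active means percentage of spot-positive cells more than 3 SD above its plate mean, without a fluorescence outlier flag or 80% toxicity; inconclusive means no clear call, values can overlap the other calls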;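 further: spot-positive cell cutoff set from DMSO-treated cells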
ABCG2 block: inhibitors of human ABCG2 transporter, ABCB1 counter-screen; Q9UNQ0; IgMXP3 cells, JC-1 efflux, flow cytometry; inhibition, % at 6.6 µM; hit rate 0.1% among 190,000;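 active means inhibition above 80%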;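 further: 0% = DMSO and 100% = nicardipine control wells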
Target sequence (Q9UNQ0 whole entry, looked up): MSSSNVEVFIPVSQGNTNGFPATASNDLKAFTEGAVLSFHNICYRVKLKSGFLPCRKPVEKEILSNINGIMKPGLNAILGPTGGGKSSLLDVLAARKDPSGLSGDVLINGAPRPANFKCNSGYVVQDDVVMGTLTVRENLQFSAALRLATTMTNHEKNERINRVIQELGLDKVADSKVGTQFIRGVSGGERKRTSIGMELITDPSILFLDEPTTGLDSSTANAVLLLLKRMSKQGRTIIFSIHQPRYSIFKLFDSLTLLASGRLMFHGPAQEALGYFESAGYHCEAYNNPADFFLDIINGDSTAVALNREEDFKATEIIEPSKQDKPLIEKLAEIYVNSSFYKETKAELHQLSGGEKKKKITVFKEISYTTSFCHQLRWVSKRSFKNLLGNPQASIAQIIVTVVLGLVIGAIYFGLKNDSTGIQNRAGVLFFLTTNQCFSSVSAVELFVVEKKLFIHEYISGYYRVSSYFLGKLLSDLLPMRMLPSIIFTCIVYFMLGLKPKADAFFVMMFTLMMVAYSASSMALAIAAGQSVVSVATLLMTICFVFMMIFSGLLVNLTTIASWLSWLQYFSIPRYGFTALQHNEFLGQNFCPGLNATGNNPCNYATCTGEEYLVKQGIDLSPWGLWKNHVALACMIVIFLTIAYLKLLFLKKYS
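Measure – % inhibition of efflux relative to nicardipine and DMSO · Test system – ABCG2 IgMXP3 and barcoded ABCB1 CCRF-Adr cell mix · Control set – nicardipine as high control, DMSO as low control · Compound – one concentration, 6.6 µM final · Signal – flow cytometry of retained JC-1 fluorescence · Timing – 10 min exposure at 25 °C with rotation, no wash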
ABCB1 block: blocks JC-1 efflux by human ABCB1 transporter | P08183 | hit rate 0.067% among 190,000 | AID 1326 | inhibition, % at 6.6 µM | CCRF-Adr cells, flow cytometry; in the data active means inhibition above about 40%;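 further: 0% = vehicle and 100% = reference inhibitor; higher value means more JC-1 retained so stronger ABCB1 efflux block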
ROMK primary: human ROMK K+ channel modulation, primary screen; Tet-inducible ROMK, thallium flux fluorescence; actives lie on both sides; B-score at 10 µM; hit rate 2% among 130,000;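 active means signal ratio slope over the read window, or its plate-corrected B-score, at least 3 SD from the plate mean, either direction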;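 further: B-score of the F/F0 ratio slope over 7 to 12 s after thallium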
ROMK retest: human ROMK channel modulation, retest confirmation. shares compounds with ROMK primary. hit rate 54% among 3,000. normalized thallium flux (F/F0 slope) at 10 µM. ROMK thallium flux, fluorescence ratio; hits give low values;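 active means Flux at 10 µM at least 3 SD below or above vehicle control mean in one or both replicates; inconclusive means no clear call, values can overlap the other calls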
Active calls of the source: *.

Screening COc1ccc(C(=O)NCC(=O)OCC(=O)Nc2cccc(S(=O)(=O)N3CCCC3)c2)cc1 returned Ins promoter up 1.4.
For O=C(CSc1nc2ccccc2o1)N1CCN(S(=O)(=O)c2ccc3ccccc3c2)CC1 the results were Ins promoter up -0.83, sdo1 growth -0.96, Autophagy mod inactive, ABCG2 block -1, ABCB1 block 2, ROMK primary -3.6* and ROMK retest 0.076.
For COc1ccc(N(CC(=O)NCCC2=CCCCC2)S(=O)(=O)c2ccc(C)cc2)cc1 the results were Ins promoter up 0.14, Autophagy mod inactive, ABCG2 block 11, ABCB1 block 6 and ROMK primary -0.73.
O=C(Nc1cnccn1)Nc1cccc(Cl)c1Cl was read as Ins promoter up 0.2, Autophagy mod inactive, ABCG2 block 6, ABCB1 block 0 and ROMK primary -1.6.
Screening OC(CNC1Cc2ccccc2C1)COc1ccc(Cl)cc1 (stereo not drawn) returned Ins promoter up 0.11, ROMK primary -5.3* and ROMK retest 0.049*.
For CCOC(=O)CSc1nc2cc(C)ccc2cc1C#N the results were Ins promoter up 0, sdo1 growth -1.3, Autophagy mod inactive, ABCG2 block 5, ABCB1 block 0 and ROMK primary 0.73.
O=C(O)CNC(=O)CCCn1nnc2ccccc2c1=O was read as Ins promoter up -0.78 and ROMK primary -0.011.
`CN(/N=C/c1c[nH]c2ccccc12)c1cnn(-c2ccc(F)c(Cl)c2)c(=O)c1Cl` gave Ins promoter up 1.2, sdo1 growth -0.64, Autophagy mod inactive, ABCG2 block 8, ABCB1 block 1 and ROMK primary -1.4.
For O=C(Nc1nnc(-c2ccccc2)o1)Nc1ccc(F)cc1F the results were Ins promoter up -0.39, Autophagy mod inactive, ABCG2 block 8, ABCB1 block 1 and ROMK primary -0.22.
For CCCCNC(=S)N/N=C1\C(=O)c2cccc3cccc1c23 the results were Ins promoter up 0.25, sdo1 growth -0.76, Autophagy mod inactive, ABCG2 block 14, ABCB1 block -1 and ROMK primary -0.22.
CC(=O)Nc1ccc(OS(=O)(=O)c2ccc([N+](=O)[O-])cc2)cc1 was read as Ins promoter up -0.57, Autophagy mod inactive, ABCG2 block 1 and ABCB1 block 0.
O=C(NCc1ccccn1)C1CC(c2ccccc2O)=NO1 (stereo not drawn) was read as Ins promoter up 0.05, Autophagy mod inactive, ABCG2 block 2, ABCB1 block 1, ROMK primary 2.6* and ROMK retest 0.088.
Screening CCOC(=O)C1(Cc2cccc(F)c2)CCN(Cc2ccc(COC)o2)CC1 returned Ins promoter up -0.16.
Screening O=C(Nc1sc2c(c1C(=O)c1ccc(Cl)cc1)CCCC2)c1cccnc1 returned Ins promoter up 0.29, sdo1 growth -0.77, Autophagy mod inactive, ABCG2 block 1 and ABCB1 block 0.
For COC(=O)c1ccc(C)c(NS(=O)(=O)c2ccc(C)c([N+](=O)[O-])c2)c1 the results were Ins promoter up 1.2, sdo1 growth -0.32, Autophagy mod inactive, ABCG2 block 2, ABCB1 block 1 and ROMK primary 0.17.
CC[C@H](C)[C@H](NC(N)=O)C(=O)Nc1ccc(NC(C)=O)cc1 was read as Ins promoter up 0.05 and ROMK retest 0.082.
Screening O=C(/C=C/c1ccc(O)cc1)c1ccccc1 returned Ins promoter up 0.17.
Screening COc1ccc(OC)c(N)c1 returned Ins promoter up 0.42, sdo1 growth 0.06, Autophagy mod inactive, ABCG2 block 1 and ABCB1 block 0.
Screening CC1=C/C(=C\C=C(C#N)C#N)N(C)c2ccccc21 returned ROMK primary -4* and ROMK retest 0.041*.
`Cc1ncc(S(=O)(=O)C(C)(C)C)c(N)n1` gave Ins promoter up 0.43.
For Fc1ccc(-n2cc(-c3ccccc3)c3c(N4CCOCC4)ncnc32)cc1 the results were Ins promoter up -2.2, Autophagy mod inactive, ABCG2 block 2, ABCB1 block 1 and ROMK primary -0.79.
Screening CN1C(=O)CC(N2CCN(CCN=CC3=C(O)CC(C)(C)CC3=O)CC2)C1=O (stereo not drawn) returned Ins promoter up 0.26, sdo1 growth 0.19, Autophagy mod inactive, ABCG2 block 0, ABCB1 block 0 and ROMK primary 0.97.
For O=C(NCC(c1ccco1)N1CCCCC1)c1ccc(OCc2ccccc2)cc1 (stereo not drawn) the results were Autophagy mod inactive, ABCG2 block 10, ABCB1 block 1, ROMK primary -3.2* and ROMK retest 0.07.
For O=c1oc2ccccc2cc1-c1nc(-c2cccs2)cs1 the results were sdo1 growth -0.12, Autophagy mod inactive, ABCG2 block -1, ABCB1 block 0, ROMK primary -4.5* and ROMK retest 0.018*.
O=C(O)c1cc(-c2ccc(/C=C3/SC(=S)N(Cc4ccccc4)C3=O)o2)ccc1Cl was read as Autophagy mod inactive, ABCG2 block 0, ABCB1 block 4, ROMK primary -4* and ROMK retest 0.043*.
For O=C(Cn1cnc2ccccc2c1=O)NCc1cccs1 the results were Ins promoter up -0.37, Autophagy mod inactive, ABCG2 block -1, ABCB1 block -1 and ROMK primary -0.021.
`Cc1cc(Br)cn2ccnc12` gave Ins promoter up 1.3, sdo1 growth 0.61, Autophagy mod inactive, ABCG2 block -2, ABCB1 block 0, ROMK primary 1.2* and ROMK retest 0.08.
O=C(OCC(=O)N1CCCC1)c1ccc(S(=O)(=O)Nc2ccccc2)cc1 was read as Ins promoter up 0.74, Autophagy mod inactive, ABCG2 block 1, ABCB1 block 1 and ROMK primary -0.05.
Cc1nn(Cc2ccccc2)c2c1C(c1ccc(Cl)cc1)C(C#N)=C(N)O2 (stereo not drawn) was read as sdo1 growth -0.41, Autophagy mod inactive, ABCG2 block -1, ABCB1 block 2, ROMK primary -2.9* and ROMK retest 0.059*.
`CC(CCc1ccccc1)NC(=O)/C=C/c1ccc(F)cc1` (stereo not drawn) gave Autophagy mod inactive, ABCG2 block 12, ABCB1 block 1, ROMK primary 2.1* and ROMK retest 0.075.
